Laboratory results published in ChEMBL document CHEMBL4411275, “Design, synthesis and biological evaluation of quinoline-indole derivatives as anti-tubulin agents targeting the colchicine binding site” (Eur J Med Chem, 2019).

Tests used:
H22 (Mus musculus) = assay: Antiproliferative activity against mouse H22 cells after 72 hrs by MTT assay; conditions: H22, 72 h
K562 [1] = assay: Induction of apoptosis in human K562 cells at 2 nM after 48 hrs by Annexin-V/propidium iodide staining-based flow cytometric analysis (reference value: 5.96%)
Tubulin (Sus scrofa) [2] = target: T1, Tubulin (Sus scrofa) (UniProt P02554+P02550); assay: Inhibition of [3H]-colchicine binding to biotinylated porcine tubulin at 5 uM after 2 hrs by SPA relative to control; type: protein assay
Method in brief: (§1)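 Scintillation proximity assay: 0.08 μM [3H]colchicine incubated with biotinylated porcine tubulin (0.5 μg) and test compound for 2 h at 37 °C in 80 mM PIPES pH 6.8, 1 mM EGTA, 10% glycerol, 1 mM MgCl2, 1 mM GTP. Streptavidin SPA beads then added, and bound radioactivity counted by scintillation counter.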

HUVEC = assay: Antiproliferative activity against HUVEC at 2 to 4 nM after 6 hrs; type: cell-based; conditions: human, 0.004 µM
K562 [3] = assay: Cell cycle arrest in human K562 cells assessed as accumulation of cells at S phase at 4 nM after 48 hrs by propidium iodide staining-based flow cytometric analysis (reference value: 19.93%); type: functional
KB = assay: Antiproliferative activity against human KB cells after 72 hrs by MTT assay; type: functional, cell-based
Method in brief: (§2)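 Cells preincubated 24 h at 37 °C, 5% CO₂. Compounds added at several concentrations in medium with 0.1% DMSO for 72 h. MTT (5 mg/mL in PBS) then added for 4 h, and optical density read at 490 nm. IC50 taken from dose-response curves; mean ± SD of at least three independent experiments.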

K562 [4] = assay: Induction of mitochondrial membrane potential loss in human K562 cells assessed as collapsed mitochondrial membrane at 2 nM after 48 hrs by JC-1 dye-based flow cytometric analysis (RVB = 6.17%)
Tubulin (Sus scrofa) [5] = target: T1, Tubulin (Sus scrofa); assay: Inhibition of [3H]-colchicine binding to biotinylated porcine tubulin at 1 uM after 2 hrs by SPA relative to control; type: protein assay
Method in brief: as §1

[6] = Toxicity in ICR mouse xenografted with […] cells assessed as body weight loss at 20 mg/kg/day, iv for 21 days; type: organism-based; conditions: in vivo, 504 h
Method in brief: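 H22 cells (1×10^6) implanted s.c. in right flank of male ICR mice (five weeks old), eight per group. Body weight recorded every 2 days during treatment.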

L02 = assay: Antiproliferative activity against human LO2 cells after 72 hrs by MTT assay; type: cell-based; conditions: L02, 72 h
Method in brief: as §2

K562 [7] = assay: Induction of mitochondrial membrane potential loss in human K562 cells assessed as intact mitochondrial membrane at 2 nM after 48 hrs by JC-1 dye-based flow cytometric analysis (RVB = 93.17%)
K562 [8] = assay: Cell cycle arrest in human K562 cells assessed as accumulation of cells at G2 phase at 1 nM after 48 hrs by propidium iodide staining-based flow cytometric analysis (reference value: 10.51%); type: functional
K562 [9] = assay: Induction of apoptosis in human K562 cells at 4 nM after 48 hrs by Annexin-V/propidium iodide staining-based flow cytometric analysis (reference value: 5.96%)
K562 [10] = assay: Induction of apoptosis in human K562 cells after 48 hrs by […]-based flow cytometric analysis; type: functional, cell-based
[11] = Drug resistance index, ratio of IC50 for ADR-resistant human Bel7402/ADR cells to IC50 for human Bel7402 cells; type: functional
Method in brief: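 Resistant and parental sensitive lines exposed to a range of compound concentrations in medium with 0.1% DMSO for 72 h at 37 °C, 5% CO2, after 24 h pre-culture. MTT added for 4 h, absorbance read at 490 nm. IC50 from dose-response curves, at least three independent experiments. DRI = IC50 resistant / IC50 parental.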

K562 [12] = assay: Cell cycle arrest in human K562 cells assessed as accumulation of cells at S phase at 1 nM after 48 hrs by propidium iodide staining-based flow cytometric analysis (reference value: 19.93%); type: functional
A549/TR = assay: Antiproliferative activity against human taxol-resistant A549/TR cells after 72 hrs by MTT assay; type: functional, cell-based
Method in brief: as §2

T1 sequence (P02550 whole entry, looked up): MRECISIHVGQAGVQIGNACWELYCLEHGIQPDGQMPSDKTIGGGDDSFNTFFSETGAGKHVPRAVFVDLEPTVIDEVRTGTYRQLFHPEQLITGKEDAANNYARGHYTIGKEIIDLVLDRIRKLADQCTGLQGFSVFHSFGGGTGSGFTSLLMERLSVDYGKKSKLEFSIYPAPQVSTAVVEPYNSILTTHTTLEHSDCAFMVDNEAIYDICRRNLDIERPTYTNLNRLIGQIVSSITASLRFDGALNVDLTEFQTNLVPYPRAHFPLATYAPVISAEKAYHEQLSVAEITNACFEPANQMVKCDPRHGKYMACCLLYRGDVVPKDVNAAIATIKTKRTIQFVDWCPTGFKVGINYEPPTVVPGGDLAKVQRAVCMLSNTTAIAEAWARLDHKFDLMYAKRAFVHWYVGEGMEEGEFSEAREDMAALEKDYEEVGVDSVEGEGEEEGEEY
T1 sequence (P02554 whole entry, looked up): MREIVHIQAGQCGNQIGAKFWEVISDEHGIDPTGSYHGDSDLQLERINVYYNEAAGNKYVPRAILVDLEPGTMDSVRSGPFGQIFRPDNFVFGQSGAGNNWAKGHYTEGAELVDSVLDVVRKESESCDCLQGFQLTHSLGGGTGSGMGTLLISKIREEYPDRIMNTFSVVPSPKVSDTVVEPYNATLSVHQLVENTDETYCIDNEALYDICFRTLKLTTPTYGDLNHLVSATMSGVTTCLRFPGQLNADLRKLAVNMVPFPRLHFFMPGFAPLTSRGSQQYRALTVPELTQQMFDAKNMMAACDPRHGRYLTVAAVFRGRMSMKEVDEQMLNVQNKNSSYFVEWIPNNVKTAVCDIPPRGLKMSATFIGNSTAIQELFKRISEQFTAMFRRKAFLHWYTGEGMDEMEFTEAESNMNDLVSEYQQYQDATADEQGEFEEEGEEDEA

inhibition (Tubulin (Sus scrofa) [2]): 90.5% | IC50 (KB): 5 nM | inhibition (Tubulin (Sus scrofa) [5]): 79.4% | IC50 (A549/TR): 119 nM
SMILES: C=C(c1ccc2c(ccn2CO)c1)c1cc(C)nc2ccccc12
IC50 (H22 (Mus musculus)): 6 nM | Activity (K562 [1]): 54.9% | Activity (HUVEC): Non-Toxic | Activity (K562 [3]): 31% | Activity (K562 [4]): 45.1% | Activity [6]: Non-Toxic | IC50 (L02): 48 nM | Activity (K562 [7]): 45.4% | Activity (K562 [8]): 12.44% | Activity (K562 [9]): 72.8% | Activity (K562 [10]): Dose-dependent effect | Ratio IC50 [11]: 6.1 | Activity (K562 [12]): 27.38%
